Data reported in ChEMBL document CHEMBL1132996, “Derivatives of (R)-1,11-methyleneaporphine: synthesis, structure, and interactions with G-protein coupled receptors” (J Med Chem, 2000).

What was measured:
[1] = biological target: T1, 5-hydroxytryptamine receptor 7 (Rattus norvegicus, UniProt P32305); assay: Binding affinity against Rat 5-hydroxytryptamine 7 receptor using [3H]5-HT
[2] = biological target: T2, 5-hydroxytryptamine receptor 1A (Homo sapiens, UniProt P08908)
T2 sequence (P08908 whole entry): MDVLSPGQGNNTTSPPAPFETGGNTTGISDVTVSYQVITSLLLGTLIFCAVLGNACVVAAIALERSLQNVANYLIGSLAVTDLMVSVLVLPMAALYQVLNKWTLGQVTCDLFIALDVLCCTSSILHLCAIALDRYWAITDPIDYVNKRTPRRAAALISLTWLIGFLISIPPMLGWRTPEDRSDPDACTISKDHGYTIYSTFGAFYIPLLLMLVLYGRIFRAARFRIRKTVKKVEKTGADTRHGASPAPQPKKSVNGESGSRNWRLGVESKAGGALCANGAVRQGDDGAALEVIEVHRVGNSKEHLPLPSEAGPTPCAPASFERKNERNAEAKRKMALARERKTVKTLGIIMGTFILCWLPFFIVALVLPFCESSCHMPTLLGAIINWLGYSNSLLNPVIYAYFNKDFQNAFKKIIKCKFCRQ

D(2) dopamine receptor [3] = biological target: T3, D(2) dopamine receptor (Homo sapiens, UniProt P14416); assay: Binding affinity was measured on cloned Human D2A Receptor which is labeled by [3H]raclopride
T3 sequence (P14416 whole entry): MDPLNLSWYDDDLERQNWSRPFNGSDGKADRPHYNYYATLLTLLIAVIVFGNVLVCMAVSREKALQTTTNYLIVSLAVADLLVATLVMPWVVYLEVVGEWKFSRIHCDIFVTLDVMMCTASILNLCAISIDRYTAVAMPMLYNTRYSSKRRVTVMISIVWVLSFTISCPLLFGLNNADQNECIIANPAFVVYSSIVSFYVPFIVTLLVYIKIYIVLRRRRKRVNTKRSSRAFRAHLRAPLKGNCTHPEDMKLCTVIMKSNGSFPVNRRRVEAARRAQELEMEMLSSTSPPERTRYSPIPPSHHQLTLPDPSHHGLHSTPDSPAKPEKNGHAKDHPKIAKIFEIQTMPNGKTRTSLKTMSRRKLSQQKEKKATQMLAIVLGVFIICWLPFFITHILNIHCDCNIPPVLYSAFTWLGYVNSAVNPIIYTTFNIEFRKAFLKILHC

[4] = biological target: T1, 5-hydroxytryptamine receptor 7; assay: Displacement of [3H]5-HT from over-expressed rat 5-hydroxytryptamine 7 receptor
Summary of the method: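 Cloned rat 5-HT7 receptor in CHO or Sf9 cell membranes, in 50 mM Tris-HCl, 4 mM MgCl2, 1 mM EDTA, pH 7.4; 30-40 pM receptor. Competition against 0.8 nM [3H]5-HT, 60 min at 30 °C. Nonspecific binding defined with 10 μM methiothepin. Filtration, scintillation counting. Ki by nonlinear regression, mean ± SE of 2–3 experiments.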

D(2) dopamine receptor [5] = biological target: T3, D(2) dopamine receptor; assay: Displacement of [3H]raclopride from human Dopamine receptor D2A
Summary of the method: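 Cloned human D2A receptor expressed in mouse fibroblast Ltk- cell membranes. Competition against [3H]raclopride binding, following an earlier method. Ki by nonlinear regression, mean ± SE of 2–3 experiments.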

[6] = biological target: T4, 5-hydroxytryptamine receptor 1A (Rattus norvegicus, UniProt P19327); assay: Binding affinity was measured on cloned rat 5-hydroxytryptamine 1A receptor which is labeled by [3H]8-OH-DPAT
T4 sequence (P19327 whole entry): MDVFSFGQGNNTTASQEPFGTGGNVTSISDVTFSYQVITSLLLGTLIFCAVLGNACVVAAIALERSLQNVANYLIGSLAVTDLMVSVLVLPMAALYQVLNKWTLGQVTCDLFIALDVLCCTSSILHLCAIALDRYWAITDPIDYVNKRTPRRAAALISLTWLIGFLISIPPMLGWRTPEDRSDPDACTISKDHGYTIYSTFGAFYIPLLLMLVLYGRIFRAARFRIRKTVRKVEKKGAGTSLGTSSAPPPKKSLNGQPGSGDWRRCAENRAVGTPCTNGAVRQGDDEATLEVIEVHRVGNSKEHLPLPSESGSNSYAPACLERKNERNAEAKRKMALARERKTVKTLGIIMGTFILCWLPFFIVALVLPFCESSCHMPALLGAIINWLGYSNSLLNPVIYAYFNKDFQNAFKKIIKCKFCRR

[7] = biological target: T2, 5-hydroxytryptamine receptor 1A; assay: Binding affinity was measured on cloned human 5-hydroxytryptamine 1A receptor which is labeled by [3H]8-OH-DPAT
Summary of the method: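 Membranes from CHO cells expressing cloned human 5-HT1A receptor, in 50 mM Tris-HCl, 4 mM MgCl2, pH 7.4; about 40 pM receptor. Competition against 1 nM [3H]8-OH-DPAT, 60 min at 30 °C. Nonspecific binding defined with 10 μM WAY-100635. Filtration, liquid scintillation counting. Ki by nonlinear regression, mean ± SE of 2–3 experiments.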

T1 sequence (P32305 whole entry): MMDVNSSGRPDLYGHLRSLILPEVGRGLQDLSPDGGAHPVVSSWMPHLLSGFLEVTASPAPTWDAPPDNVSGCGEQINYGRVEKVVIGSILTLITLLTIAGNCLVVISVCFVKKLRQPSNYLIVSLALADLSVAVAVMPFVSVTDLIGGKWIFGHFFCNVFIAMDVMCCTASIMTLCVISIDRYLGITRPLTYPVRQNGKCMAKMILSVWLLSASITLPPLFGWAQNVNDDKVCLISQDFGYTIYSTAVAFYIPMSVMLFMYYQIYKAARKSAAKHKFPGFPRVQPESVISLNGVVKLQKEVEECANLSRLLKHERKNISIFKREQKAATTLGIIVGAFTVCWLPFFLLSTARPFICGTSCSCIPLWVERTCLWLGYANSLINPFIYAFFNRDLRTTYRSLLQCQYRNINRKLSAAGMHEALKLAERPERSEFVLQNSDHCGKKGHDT

Compound	Ki [1]	Ki [2]	Ki (D(2) dopamine receptor [3])	Ki [4]	Ki (D(2) dopamine receptor [5])	Ki [6]	Ki [7]
CCCN(CCC)[C@H]1CCc2c(F)ccc(O)c2C1	3180 nM	87 nM	3760 nM				
CN1CCc2ccc3c4c2[C@H]1Cc1cccc(c1-4)[C@]3(C)O				4.3 nM	26 nM	61.5 nM	
CN1CCc2ccc3c4c2[C@H]1Cc1cccc(c1-4)[C@H]3N				13.4 nM	261 nM		142 nM
CN1CCc2ccc3c4c2[C@H]1Cc1cccc(c1-4)[C@@H]3N				18 nM			355 nM
CN1CCc2ccc3c4c2[C@H]1Cc1cccc(c1-4)[C@@H]3O				103 nM	215 nM	1210 nM	
Cc1cccc2c1-c1cccc3c1[C@@H](C2)N(C)CC3	38.3 nM	14.4 nM					
CCO[C@]1(CC)c2cccc3c2-c2c1ccc1c2[C@@H](C3)N(C)CC1				25.7 nM	70.8 nM		1.84 nM
CN1CCc2ccc3c4c2[C@H]1Cc1cccc(c1-4)C3	6.9 nM	40.7 nM	83.2 nM				
CC(=O)N[C@H]1c2cccc3c2-c2c1ccc1c2[C@@H](C3)N(C)CC1				1320 nM	7980 nM		716 nM
CO[C@]1(C)c2cccc3c2-c2c1ccc1c2[C@@H](C3)N(C)CC1				1.1 nM	7.1 nM		17.3 nM
NCCc1c[nH]c2ccc(C(N)=O)cc12	0.029 nM						
CO[C@@]1(C)c2cccc3c2-c2c1ccc1c2[C@@H](C3)N(C)CC1				1.1 nM	71 nM		16.9 nM
CN1CCc2cccc3c2[C@H]1Cc1ccc(O)c(O)c1-3 [APOMORPHINE]	188 nM						
CCCN(CCC)[C@@H]1CCc2cccc(O)c2C1	8.81 nM						
CN1CCc2ccc3c4c2[C@H]1Cc1cccc(c1-4)C3=O				291 nM	317 nM	140 nM	
C[C@@H]1c2cccc3c2-c2c1ccc1c2[C@@H](C3)N(C)CC1	3.36 nM	5.05 nM	19.4 nM				
CN1CCc2ccc3c4c2[C@H]1Cc1cccc(c1-4)[C@@]3(C)O				27.7 nM	182 nM	315 nM	
C[C@H]1c2cccc3c2-c2c1ccc1c2[C@@H](C3)N(C)CC1	5.6 nM	31.1 nM	39.2 nM				
CCO[C@@]1(CC)c2cccc3c2-c2c1ccc1c2[C@@H](C3)N(C)CC1				3.05 nM	24.5 nM		19.1 nM
CC(=O)N[C@@H]1c2cccc3c2-c2c1ccc1c2[C@@H](C3)N(C)CC1				538 nM	3650 nM		204 nM
CN1CCc2ccc3c4c2[C@H]1Cc1cccc(c1-4)[C@H]3O				13.5 nM	23.8 nM	31 nM	
